In assay [1] the test system is MCF-7 breast cancer cell line. Nature of the assay: MTT cytotoxicity assay. The assay is classed as cell-based. The essentials: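 MCF-7 cells from IBRC seeded in RPMI1640 at 37 °C, 5% CO2, high humidity. After one day, medium replaced with medium containing test compound; celecoxib as reference, plain medium as control. Incubated 72 h, then MTT added for 4 h at 37 °C. Supernatant removed, cells exposed to DMSO 20 min at 37 °C, absorbance read at 570 nm.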

The next assay has as its target T1, Human recombinant COX-2 (Homo sapiens, UniProt P35354).
T1 sequence (P35354 18-604): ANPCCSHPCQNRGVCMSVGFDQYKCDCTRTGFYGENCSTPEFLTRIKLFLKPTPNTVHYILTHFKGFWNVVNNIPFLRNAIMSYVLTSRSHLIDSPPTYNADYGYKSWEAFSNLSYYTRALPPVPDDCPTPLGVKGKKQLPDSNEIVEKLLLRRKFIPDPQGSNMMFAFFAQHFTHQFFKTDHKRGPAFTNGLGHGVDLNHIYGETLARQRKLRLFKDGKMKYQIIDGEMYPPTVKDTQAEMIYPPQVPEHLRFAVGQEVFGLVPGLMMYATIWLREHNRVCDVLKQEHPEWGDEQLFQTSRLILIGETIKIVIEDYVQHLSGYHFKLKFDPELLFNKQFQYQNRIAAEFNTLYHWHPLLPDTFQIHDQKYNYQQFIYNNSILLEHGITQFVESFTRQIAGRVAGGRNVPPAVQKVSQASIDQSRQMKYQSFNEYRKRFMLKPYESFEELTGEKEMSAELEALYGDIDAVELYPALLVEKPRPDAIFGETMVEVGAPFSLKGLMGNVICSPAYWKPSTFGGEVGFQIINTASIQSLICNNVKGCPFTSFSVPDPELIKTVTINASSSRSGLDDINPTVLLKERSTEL
Briefly: biochemical.

A further assay has as its system male NMRI mice. Nature of the assay: Acetic acid-induced writhing test. To be noted: for Response (n) Mean ± SD: number of writhing responses during 30 min, eight mice. The assay is classed as in vivo. On the technique in general: Writhing tests count abdominal constrictions after an irritant is injected.
Another assay has as its target T2, Ovine COX-1 (Ovis aries, UniProt P05979).
T2 sequence (P05979 25-600): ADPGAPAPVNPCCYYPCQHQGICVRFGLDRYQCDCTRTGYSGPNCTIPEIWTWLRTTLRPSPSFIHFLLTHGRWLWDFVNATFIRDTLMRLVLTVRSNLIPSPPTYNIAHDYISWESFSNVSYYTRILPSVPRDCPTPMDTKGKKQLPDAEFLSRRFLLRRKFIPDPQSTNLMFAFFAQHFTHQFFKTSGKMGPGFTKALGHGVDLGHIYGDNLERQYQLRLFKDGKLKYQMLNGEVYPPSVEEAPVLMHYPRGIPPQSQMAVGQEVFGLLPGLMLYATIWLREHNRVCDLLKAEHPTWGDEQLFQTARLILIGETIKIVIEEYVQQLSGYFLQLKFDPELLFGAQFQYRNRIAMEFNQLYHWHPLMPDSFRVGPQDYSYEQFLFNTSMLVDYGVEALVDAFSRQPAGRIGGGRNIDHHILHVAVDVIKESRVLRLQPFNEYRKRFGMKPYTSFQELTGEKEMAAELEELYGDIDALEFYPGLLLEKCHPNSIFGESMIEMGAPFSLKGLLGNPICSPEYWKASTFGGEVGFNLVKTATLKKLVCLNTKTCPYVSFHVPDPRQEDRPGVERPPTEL
Nature of the assay: COX-1 enzyme inhibition assay. The assay is classed as biochemical.

Read-outs that look alike come from different tables or passages of the source.

The term IC50 denotes the concentration that inhibits the measured activity by half. Consider `CS(=O)(=O)c1ccc(-c2cc(-c3ccc(F)cc3)n3c(n2)nc2ccccc23)cc1` [Compound 5l, 4-(4-Flourophenyl)-2-(4-(methylsulfonyl)phenyl)benzo[4,5]imidazo[1,2-a]pyrimidine], for which, in assay [1] (10 µM, MCF-7, 72 h, MTT), the “% Inhibition (10 µM)” value is 56.67%. For the same molecule, the 50% inhibitory concentration (IC50) came to 0.69 µM at Human recombinant COX-2 (read-out: IC50 in µM Human recombinant COX-2) and 38.8 µM on Ovine COX-1 (read-out: IC50 in µM Ovine COX-1, fluorescent enzyme kit). Besides, the “Response (n) Mean ± SD” value in the assay on male NMRI mice (10 mg/kg i.p.) is on record as 34.25 ± 1.71; with male NMRI mice (20 mg/kg i.p.) it was 26.13 ± 2.67; in the assay with male NMRI mice (40 mg/kg i.p.), 19.25 ± 4.32; with male NMRI mice (80 mg/kg i.p.), 11.75 ± 1.48. Further, the “Estimated ED50 (mg/kg) (95% Confidence Interval)” value with male NMRI mice (i.p., nonlinear regression of log dose-response curve) is recorded as 25.26 (22.90–27.91) mg/kg.

As a reminder, the inhibition is the relative decrease from the control value, in per cent. As to `CS(=O)(=O)c1ccc(-c2cc(-c3cccc(Cl)c3)n3c(n2)nc2ccccc23)cc1` [Compound 5n, 4-(3-Chlorophenyl)-2-(4-(methylsulfonyl)phenyl)benzo[4,5]imidazo[1,2-a]pyrimidine], the inhibition at 10 µM in assay [1] (Homo sapiens, MCF7, 72 h, read-out: % Inhibition (10 µM)) turned out to be 72.7%. The IC50 on Human recombinant COX-2 turned out to be 0.24 µM; against Ovine COX-1, 10.4 µM. Moreover, at Human recombinant COX-2 (COX-1 vs COX-2), the “Selectivity Index (SI)” value is recorded as 43.3. Besides, the “Response (n) Mean ± SD” value in the assay with male NMRI mice (5 mg/kg i.p.) was determined as 28.50 ± 4.72; in the assay on male NMRI mice (10 mg/kg i.p.) it was 23.50 ± 3.20; in the assay on male NMRI mice (20 mg/kg i.p.) it was 19.88 ± 4.11; with male NMRI mice (40 mg/kg i.p.) it was 15.75 ± 4.35; with male NMRI mice (80 mg/kg i.p.), 11.50 ± 3.77. The ED50 in the assay on male NMRI mice (Mus musculus, ip, read-out: Estimated ED50 (mg/kg) (95% Confidence Interval)) was 12.1 mg/kg.

Source of the values: publication PMC9870662 (Medicinal Chemistry Research, 2023).
